# Pf Dd2 growth: P. falciparum Dd2 growth inhibitors, primary screen, SYBR Green fluorescence, single dose replicates | AID 1159554, 2015 | 72 h; active compounds read low | activity change, % at 10 µM | 94,000 tested, 2.3% active; in the data active = activity change below about -80%; inconclusive = no clear call, values can overlap the other calls
# KDM4C inh: inhibitors of GASC-1 (KDM4C) histone demethylase, primary screen, biochemical, single concentration HTS; Lysine-specific demethylase 4C (Homo sapiens), Q9H3R0; GST-KDM4C 2-372, H3K9me3 peptide, LANCE TR-FRET; inhibition, % at 12.5 µM; 96,000 tested, 0.15% active; AID 720574, 2013;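 active = mean replicate inhibition above about 25%, with at least 55% of replicates also reaching it, limit read from the data, passing the limit was not always enough; inconclusive = only one of those two conditions met; inactive = neither condition met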
#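 System: N-terminal GST-fused human GASC-1 (KDM4C) fragment, residues 2-372; amount: enzyme final amount 10 nM; incubation: reaction 30 min RT, detection step 1 h RT; medium: HEPES buffer, pH 7.5, plus ascorbate; technique: LANCE TR-FRET, Eu antibody, ULight-streptavidin, EDTA, ex 340 nm, em 618/671 nm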
# IDH1 R132H inh: inhibitors of IDH1 R132H reductase, primary screen, biochemical, plate reader, single point; Isocitrate dehydrogenase [NADP] cytoplasmic (Homo sapiens), O75874; diaphorase/resazurin fluorescence, 60 min; inhibition, % at 10 µM; 70,000 tested, 0.18% active; in the data active = inhibition above about 34%; inconclusive = no clear call, values can overlap the other calls; inactive = below about 11%;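 also: 0% = DMSO and 100% = no enzyme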
# Target sequence (O75874 whole entry R132H): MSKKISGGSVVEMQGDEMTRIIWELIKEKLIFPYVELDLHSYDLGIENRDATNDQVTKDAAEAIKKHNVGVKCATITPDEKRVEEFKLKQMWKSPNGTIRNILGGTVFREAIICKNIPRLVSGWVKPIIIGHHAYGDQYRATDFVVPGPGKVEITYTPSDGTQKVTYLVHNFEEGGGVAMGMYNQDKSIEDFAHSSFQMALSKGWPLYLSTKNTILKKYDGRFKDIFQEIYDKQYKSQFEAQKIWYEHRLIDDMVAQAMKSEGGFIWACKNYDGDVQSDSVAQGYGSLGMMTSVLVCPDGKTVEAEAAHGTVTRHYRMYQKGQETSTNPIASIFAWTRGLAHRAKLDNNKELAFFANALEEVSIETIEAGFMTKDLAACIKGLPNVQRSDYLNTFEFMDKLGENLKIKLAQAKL
# T cruzi growth-1: T. cruzi intracellular proliferation inhibitors, primary screen, cell-based, beta-gal Tulahuen parasites, NIH3T3 host, luminescence; T. cruzi beta-gal in NIH3T3, GalScreen luminescence, 90 h; inhibition, % at 8.34 µM; 77,000 tested, 5.9% active; AID 624255, 2012;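 active = mean inhibition above about 93%, with at least 55% of replicates each passing it, limit read from the data, passing the limit was not always enough; inconclusive = only one of those two conditions holds; inactive = neither condition holds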
# T cruzi growth-2: T. cruzi intracellular proliferation inhibitors, confirmation, cell-based, NIH3T3 host, beta-gal parasite, luminescence, cherry-pick. shares compounds with T cruzi growth-1. T. cruzi beta-gal in NIH3T3, GalScreen luminescence, 90 h. inhibition, % at 8.35 µM. 5,600 tested, 72% active. AID 651739, 2012;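 active = mean replicate inhibition above about 95% and at least 55% of replicates individually reaching it, limit read from the data; inconclusive = only one of the two criteria is met; inactive = neither criterion is met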
# T cruzi growth-3: inhibitors of intracellular T. cruzi replication, confirmation, NIH3T3 host cells, beta-gal parasites, cherry-pick, set 2. shares compounds with T cruzi growth-1. T. cruzi beta-gal in NIH3T3, GalScreen luminescence, 90 h. inhibition, % at 2.09 µM. 5,600 tested, 21% active. AID 651740, 2012;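 active = mean inhibition above about 95%, with at least 55% of replicates also reaching it, limit read from the data; inconclusive = meets just one of the two conditions; inactive = meets neither condition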;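 also: plate controls were neutral control median for no effect and positive control median for full effect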
# NIH3T3 tox: cytotoxicity in mouse NIH/3T3 fibroblasts, confirmation, cytotoxicity control for T. cruzi proliferation inhibitor project, cell-based, cherry-pick, single point; shares compounds with T cruzi growth-1; NIH/3T3 viability, CellTiter-Glo ATP luminescence, 90 h; cytotoxicity (signal decrease), % at 8.35 µM; 5,600 tested, 14% active; AID 651742, 2012;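 active = mean signal decrease across replicates above about 35% based on untreated-well scatter, with enough replicates individually passing, limit read from the data; inconclusive = no rule stated though some were filed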;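 also: 0% = median of neutral control wells and 100% = median of positive control wells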
# NIH3T3 tox 2: NIH/3T3 fibroblast cytotoxicity, confirmation, cytotoxicity control, cell-based, cherry-pick, single point, set 2; shares compounds with T cruzi growth-1; NIH/3T3 viability, CellTiter-Glo ATP luminescence, 90 h; inhibition, % at 24.9 µM; 5,600 tested, 56% active; AID 651744, 2012;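 active = mean loss of cell viability signal at or above a set limit, and enough replicates individually reaching it; inconclusive = meets only the mean limit or only the replicate share; inactive = meets neither condition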;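 also: 0% = median of neutral control wells and 100% = median of positive control wells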
# The depositor's hits bear a star; ? = inconclusive; / = no result shown. Hits are enriched below; roughly 5.9% of the tested compounds scored in any of these assays.
SMILES,Pf Dd2 growth,KDM4C inh,IDH1 R132H inh,T cruzi growth-1,T cruzi growth-2,T cruzi growth-3,NIH3T3 tox,NIH3T3 tox 2
C[C@@H]1CN([C@H](C)CO)C(=O)c2cccc(NS(=O)(=O)c3ccc(Cl)cc3)c2O[C@H]1CN(C)Cc1ccc(Oc2ccccc2)cc1,-59,3,-1,?,110*,64,-12,24
C[C@@H]1CCCCO[C@@H](CN(C)Cc2ccc(Cl)c(Cl)c2)[C@H](C)CN([C@@H](C)CO)C(=O)c2cc(NC(=O)Nc3ccccc3)ccc2O1,-72,-1,-13,70,/,/,/,/
C[C@H](CO)N1C[C@H](C)[C@@H](CN(C)Cc2ccc(C(F)(F)F)cc2)Oc2ccc(N(C)C)cc2CC1=O,-17,0,1,133*,108*,97*,4,72*
COc1cccc(NC(=O)N(C)C[C@@H]2Oc3cc(C#Cc4ccncc4)ccc3S(=O)(=O)N([C@@H](C)CO)C[C@H]2C)c1,-56,2,0,-42,/,/,/,/
Cc1cccc(C)c1NC(=O)CC(C(=O)O)N(C)C (stereo unspecified),/,/,0,/,/,/,/,/
C[C@H]1CCCCO[C@H](CN(C)C(=O)Nc2cccc3ccccc23)[C@@H](C)CN([C@@H](C)CO)C(=O)c2cc(NC(=O)Cc3ccccc3)ccc2O1,-84*,-3,2,97*,104*,118*,22,24*
C[C@H](CO)N1C[C@H](C)[C@H](CN(C)S(=O)(=O)c2ccccc2)Oc2ncc(C#Cc3ccc(C(F)(F)F)cc3)cc2C1=O,-51,-6,1,92*,107*,81,32,32*
C[C@@H]1CCCCO[C@H](CN(C)C(=O)Nc2ccccc2)[C@H](C)CN([C@H](C)CO)C(=O)c2cc(NC(=O)Cc3ccccc3)ccc2O1,-68,0,0,29,/,/,/,/
OC[C@@H]1[C@H](c2ccc(C3=CCCC3)cc2)[C@H]2CN(CCC(F)(F)F)CCCCN12,-77,/,/,103*,100*,58,15,103*
CC(C)C#Cc1ccc2c(c1)O[C@H](CN(C)C(=O)C1CCCCC1)[C@H](C)CN([C@@H](C)CO)S2(=O)=O,-1,5,-2,90,/,/,/,/
CC(C)CC#Cc1ccc2c(c1)O[C@@H](CN(C)Cc1cccnc1)[C@@H](C)CN([C@H](C)CO)S2(=O)=O,/,-1,10,65,/,/,/,/
C[C@@H]1CN([C@@H](C)CO)C(=O)c2cccc(NC(=O)Nc3ccc(F)cc3)c2O[C@@H]1CN(C)C(=O)Nc1ccc(C(F)(F)F)cc1,-76,-1,4,?,111*,5,24,40*
C/C=C1\C(O[C@@H]2O[C@H](CO)[C@@H](O)[C@H](O)[C@H]2O)OC=C(C(=O)OC)C1CC(=O)OCC(O)c1ccc(O)c(O)c1 (stereo partly specified),/,/,4,/,/,/,/,/
CC(=O)O[C@@H]1CC[C@@]2(C)C(CC[C@@H](C)[C@]23Cc2c(O)cc4c(c2O3)CNC4=O)C1(C)C (stereo partly specified),/,/,2,/,/,/,/,/
CCCN1[C@H](C(=O)N[C@@H](C)c2ccccc2)[C@@H](CO)[C@@H]2Cn3c(ccc(-c4ccccc4)c3=O)[C@@H]21,-1,8,/,?,104*,53,2,52*
CC(C)CC#Cc1ccc2c(c1)O[C@H](CN(C)S(C)(=O)=O)[C@@H](C)CN([C@H](C)CO)S2(=O)=O,-1,10,0,46,/,/,/,/
CC(=O)O[C@@H]1C[C@@H](C)[C@](O)(CCc2ccoc2)[C@]23CCC[C@](C)(C(=O)OC2)C13 (stereo partly specified),/,/,0,/,/,/,/,/
C[C@@H]1CCCCO[C@@H](CN(C)C(=O)Nc2ccccc2)[C@H](C)CN([C@@H](C)CO)C(=O)c2cc(N(C)C)ccc2O1,-32,5,-2,107*,71,8,-5,-20
COc1ccc(-c2ccc3c(c2)[C@H]2[C@H](CCN2S(=O)(=O)C2=NC(C)C=N2)[C@@H](CO)N3C)cc1 (stereo partly specified),15,1,/,101*,104*,106*,-16,-26
C[C@H](CO)N1C[C@H](C)[C@H](CN(C)C(=O)Nc2ccc3c(c2)OCO3)Oc2ncc(C#Cc3ccc(C(F)(F)F)cc3)cc2C1=O,-60,-1,2,?,100*,?,26,106*
COc1cc2c(cc1NC(=S)NCc1ccco1)oc1ccccc12,/,/,2,/,/,/,/,/
COc1cccc(S(=O)(=O)N(C)C[C@H]2Oc3cc(C#CCC(C)C)ccc3S(=O)(=O)N([C@@H](C)CO)C[C@H]2C)c1,-77,1,-3,?,96*,112*,18,66*
CN1c2ccc(-c3ccc(F)cc3)cc2[C@H]2[C@H](CCN2C(=O)Cc2cccnc2)[C@H]1CO,20,3,/,?,92,55,-16,10
C[C@@H]1CCCCO[C@@H](CN(C)C(=O)Nc2cccc3ccccc23)[C@H](C)CN([C@@H](C)CO)C(=O)c2cc(NS(C)(=O)=O)ccc2O1,-37,-1,/,116*,-32,9,-12,-14
COc1ccc(C#Cc2ccc([C@H]3[C@@H](CO)N4CCCCN(C(=O)Nc5cccc(F)c5)C[C@H]34)cc2)cc1,?,-3,/,66,/,/,/,/
O=c1ccc2ccc(Oc3ncnc4scc(-c5ccc(F)cc5)c34)cc2o1,/,/,1,/,/,/,/,/
CC=Cc1ccc2n(c1=O)C[C@@H]1[C@@H](CO)[C@H](C(=O)N3CCOCC3)N(Cc3ccccc3)[C@H]21 (mixture of isomers),-4,1,/,101*,100*,6,9,13
C[C@H](CO)N1C[C@H](C)[C@H](CN(C)C(=O)C2CCCCC2)Oc2cc(C#CC3CC3)ccc2S1(=O)=O,-40,-2,/,?,106*,67,11,27
CCCC#Cc1ccc2c(c1)O[C@H](CN(C)Cc1cccnc1)[C@@H](C)CN([C@@H](C)CO)S2(=O)=O,-58,0,9,128*,102*,104*,43*,104*
C[C@H](CO)N1C[C@H](C)[C@@H](CN(C)Cc2ccccn2)Oc2ncc(C#CCC3CCCC3)cc2C1=O,-28,/,-1,89,/,/,/,/

# Compound activity: PubChem, Broad Institute
